Screening data deposited in PubChem by several laboratories.
Mdm2 MdmX PPI – inhibitors of human Mdm2-MdmX association, primary screen, cell-based, luminescence, split luciferase, SaOS-2, uHTS. Protein Mdm4 (Homo sapiens) + E3 ubiquitin-protein ligase Mdm2 (Homo sapiens), …. SaOS-2 split-luciferase Mdm2/MdmX complementation. inhibition, % at 8 µM. hit rate 3% among 330,000. AID 485346, 2010;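 active = inhibition of at least 50% at 8 µM in the primary screen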
Target sequence (O15151 whole entry, looked up): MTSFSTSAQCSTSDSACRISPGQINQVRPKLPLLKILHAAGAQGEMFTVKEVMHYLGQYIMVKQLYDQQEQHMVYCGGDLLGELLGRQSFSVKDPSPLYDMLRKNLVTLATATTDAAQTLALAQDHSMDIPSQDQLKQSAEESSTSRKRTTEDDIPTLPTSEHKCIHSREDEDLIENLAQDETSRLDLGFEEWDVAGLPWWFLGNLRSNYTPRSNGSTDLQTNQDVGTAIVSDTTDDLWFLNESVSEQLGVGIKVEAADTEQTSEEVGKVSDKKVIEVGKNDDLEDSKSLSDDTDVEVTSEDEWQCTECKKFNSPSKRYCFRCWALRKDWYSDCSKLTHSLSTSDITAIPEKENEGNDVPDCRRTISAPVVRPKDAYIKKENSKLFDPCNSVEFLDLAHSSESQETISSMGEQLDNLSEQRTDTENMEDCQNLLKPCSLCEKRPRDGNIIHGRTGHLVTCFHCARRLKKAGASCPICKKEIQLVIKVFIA
Target sequence (Q00987 whole entry, looked up): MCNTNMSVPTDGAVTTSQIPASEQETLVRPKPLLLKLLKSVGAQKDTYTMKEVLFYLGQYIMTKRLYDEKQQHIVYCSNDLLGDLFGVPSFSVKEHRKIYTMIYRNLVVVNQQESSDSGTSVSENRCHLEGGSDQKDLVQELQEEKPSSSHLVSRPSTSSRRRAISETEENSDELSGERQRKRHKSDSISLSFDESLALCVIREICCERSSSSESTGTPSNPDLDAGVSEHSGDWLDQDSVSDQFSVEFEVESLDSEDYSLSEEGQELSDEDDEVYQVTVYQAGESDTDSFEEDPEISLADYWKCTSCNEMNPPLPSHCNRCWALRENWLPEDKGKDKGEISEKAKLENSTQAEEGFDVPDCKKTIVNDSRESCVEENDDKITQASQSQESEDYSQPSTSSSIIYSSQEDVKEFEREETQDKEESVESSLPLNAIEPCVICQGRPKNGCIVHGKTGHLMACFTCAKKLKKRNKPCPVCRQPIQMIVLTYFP
Beta cell apopt – inhibitors of cytokine-induced beta cell apoptosis, primary screen, luminescence; INS-1E cytokine-induced death, ATP luminescence, 48 h; percent of positive-control rescue, neutral wells zero; protection from apoptosis, % (test concentration not listed); hit rate 0.8% among 300,000; AID 435005, 2010;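 active = Every replicate reaches about 75%, or at least half do and their mean reaches it too, limit read from the data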;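 note: 0% = cytokine-treated negative control wells and 100% = positive control rescue; higher means more ATP so stronger rescue from cytokine killing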
NLRP3 yeast inh – NALP3 inflammasome inhibitors in reconstituted yeast, primary screen, luminescence, uHTS. Yeast reconstituted NLRP3/ASC/caspase-1, beta-gal luminescence, 24 h. inhibition, % at 10 µM. hit rate 0.39% among 330,000. AID 2825, 2010;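 active = inhibition of 50% or more; inactive = inhibition below 50%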;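 note: plate controls were induced DMSO wells for no effect and uninduced yeast grown without galactose for full effect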
Calb FLC – C. albicans growth inhibition with fluconazole, primary screen, CaCi-2 strain, Alamar Blue fluorescence | hit rate 0.57% among 300,000 | growth inhibition, % (no concentration beside the values) | C. albicans CaCi-2 (fluconazole-resistant clinical isolate) + fluconazole, 48 h;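 active = growth inhibition above about 58% in most replicates, limit read from the data, passing the limit was not always enough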;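 note: all wells also contain fluconazole at 8 µg/ml as a sub-toxic cotreatment; 0% = median of DMSO wells and 100% = median of geldanamycin control wells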
CSC inhib – cancer stem cell viability inhibitors, primary screen, luminescence; cancer stem cell-like cells viability; inhibition, % at 7.5 µM; hit rate 1.1% among 300,000; AID 2717, 2010; in the data active = inhibition above about 75%; tested in HMLE shEcad cells
T cruzi repl – inhibitors of intracellular T. cruzi growth, primary screen, luminescence, NIH3T3 host cells | T. cruzi beta-gal in NIH3T3, 90 h | hit rate 1.4% among 300,000 | inhibition, % (concentration not given with the values) | AID 1885, 2009;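 active = mean inhibition across valid replicates above about 55%, limit read from the data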;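 note: signal also drops with host cell toxicity which is not excluded here; 0% = plate median of DMSO wells and 100% = zero luminescence signal; higher percent means less beta-gal luminescence so fewer parasites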
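Incubation – ≥90 h infection period, 3 h prior cell attachment · System – NIH/3T3 fibroblasts plus reporter T. cruzi · Doses – compound pinned at 50 nL/well, DMSO · Read-out basis – percent inhibition of parasite-derived β-gal signal · Signal – luminescent β-galactosidase signal after 60 min lysis · Also added – 5000 T. cruzi trypomastigotes/well · Medium – Low-serum DMEM with 2% FBS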
Mdm2-MdmX conf – Mdm2-MdmX complex disruptors, retested hits, confirmation, luminescence, single concentration | shares compounds with Mdm2 MdmX PPI | hit rate 55% among 10,000 | inhibition, % at 8 µM | AID 489028, 2010 | Mdm2-MdmX binding, luminescent assay; in the data active = inhibition above about 40%
Full FLuc ctr – full-length luciferase signal inhibition, confirmation, counter-screen for Mdm2/MdmX interaction inhibitor project, cell-based, single concentration, SaOS-2; shares compounds with Mdm2 MdmX PPI; inhibition, % at 8 µM; SaOS-2 full-length luciferase counterscreen, luminescence; hit rate 77% among 6,200; AID 504607, 2011;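 active = mean inhibition at 8 µM reaching about 37%, which flags the compound as non-specific, limit read from the data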;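 note: p53-null SaOS-2 cells with luciferase driven by a doxycycline-inducible promoter; compound on cells about two nights before reading with doxycycline added after day one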
Starred values were filed as active, the others as inactive. An excerpt weighted towards active compounds, which were near 5.3% of everything screened.

Results for CC(C)(C)OC(=O)NCc1ccc(NC(=O)c2nc[nH]c2C(=O)NCCCCCCNC(=O)c2[nH]cnc2C(=O)Nc2ccc(CNC(=O)OC(C)(C)C)cc2)cc1 ?
Mdm2 MdmX PPI: 8; Beta cell apopt: 7; NLRP3 yeast inh: 3; CSC inhib: 5

How did O=C(COc1ccccc1Cl)Nc1nc(-c2ccncc2)cs1 do in these assays?
Mdm2 MdmX PPI: 30; Beta cell apopt: 1; NLRP3 yeast inh: -4; CSC inhib: 1

Results for O=C(/C=C/c1ccc(Cl)cc1)c1ccc([N+](=O)[O-])o1 ?
Mdm2 MdmX PPI: 98*; Beta cell apopt: 115*; NLRP3 yeast inh: 25; Calb FLC: -5; CSC inhib: inconclusive; T cruzi repl: 4; Mdm2-MdmX conf: 100*; Full FLuc ctr: 31

What do the screens show for `Cc1ccc(S(=O)(=O)N2CCC(C(=O)N[C@@H](C)C(=O)Nc3ccc4c(c3)OCO4)CC2)cc1`?
Mdm2 MdmX PPI: 6; Beta cell apopt: 5; NLRP3 yeast inh: 11; Calb FLC: -4; CSC inhib: 7; T cruzi repl: -5

Results for CCC1CCCCN1CCCNC(=O)c1cc2c(=O)oc3ccc(C)cc3c2s1 (centres undefined) ?
Mdm2 MdmX PPI: 54*; Beta cell apopt: -2; NLRP3 yeast inh: 8; Calb FLC: 11; CSC inhib: 13; T cruzi repl: 36; Mdm2-MdmX conf: 3

What do the screens show for `CC(C)C(=O)N1CCN(c2ccc(NC(=O)c3ccc4c(c3)OCCO4)cc2Cl)CC1`?
Mdm2 MdmX PPI: 60*; Beta cell apopt: 16; NLRP3 yeast inh: 6; Calb FLC: 1; T cruzi repl: 7; Mdm2-MdmX conf: 80*; Full FLuc ctr: 65*

Results for O=C(NC(=S)Nc1ccc(NC(=O)c2ccccc2)cc1)c1ccc(F)cc1 ?
Mdm2 MdmX PPI: 16; Beta cell apopt: -2; NLRP3 yeast inh: 0; Calb FLC: 5; CSC inhib: -24; T cruzi repl: -7

How did CCc1ccc(-c2nc(NC(=O)c3ccc(OCC(=O)Nc4ccc(F)cc4)c(OC)c3)sc2C)cc1 do in these assays?
Mdm2 MdmX PPI: 2; Beta cell apopt: -6; NLRP3 yeast inh: -24; Calb FLC: -1; CSC inhib: -4; T cruzi repl: -9

What do the screens show for `O=C(Nc1nc(-c2ccccn2)cs1)c1ccc(S(=O)(=O)N2CCCCC2)cc1`?
Mdm2 MdmX PPI: 88*; Beta cell apopt: 83*; NLRP3 yeast inh: -2; Calb FLC: 35; CSC inhib: 99*; T cruzi repl: 54; Mdm2-MdmX conf: 90*; Full FLuc ctr: 16

What do the screens show for `CN(C(=O)CSc1nc2ccc(Br)cc2c(=O)n1Cc1ccco1)C1CCS(=O)(=O)C1` (centres undefined)?
Mdm2 MdmX PPI: 26; Beta cell apopt: -12; NLRP3 yeast inh: -2; Calb FLC: 3; CSC inhib: 21; T cruzi repl: -4

What do the screens show for `C[C@@]12C(=O)Nc3ccc(Cl)cc3C(=O)N1[C@H]1c3cc(Cl)ccc3OC[C@@H]1[C@@H]2c1ccccc1`?
Mdm2 MdmX PPI: 53*; Beta cell apopt: 12; NLRP3 yeast inh: 4; CSC inhib: 27; Mdm2-MdmX conf: 14

What do the screens show for `CC1(C)Cc2c(C#N)c(NCC3CCCO3)nc(-c3ccco3)c2CO1` (centres undefined)?
Mdm2 MdmX PPI: 21; Beta cell apopt: -7; NLRP3 yeast inh: -7; Calb FLC: 10; T cruzi repl: -1

How did C/C(=N\NC(N)=S)c1ccc2c(c1)OCCO2 do in these assays?
Mdm2 MdmX PPI: -21; Beta cell apopt: -1; NLRP3 yeast inh: 16; Calb FLC: -5; CSC inhib: -20; T cruzi repl: 14

Results for COc1ccc(CN2CCN(C(c3ccc(F)cc3)c3ccc(F)cc3)CC2)c(OC)c1OC ?
Mdm2 MdmX PPI: 81*; NLRP3 yeast inh: 24; Calb FLC: 6; CSC inhib: 60; T cruzi repl: 41; Mdm2-MdmX conf: 45*; Full FLuc ctr: 69*

How did CCOC(=O)C1=C(CCl)NC(=O)NC1c1ccc2c(c1)OCO2 (centres undefined) do in these assays?
Mdm2 MdmX PPI: 59*; Beta cell apopt: -7; NLRP3 yeast inh: 9; Calb FLC: 1; CSC inhib: 3; T cruzi repl: 0; Mdm2-MdmX conf: 27

Results for O=C(CCS(=O)(=O)c1ccc(F)cc1)Nc1nc(-c2ccncc2)cs1 ?
Mdm2 MdmX PPI: 89*; Beta cell apopt: -12; NLRP3 yeast inh: 6; Calb FLC: inconclusive; CSC inhib: 59; T cruzi repl: -19; Mdm2-MdmX conf: 68*; Full FLuc ctr: 34

What do the screens show for `C(=N\Nc1ccccc1)/c1ccc(N2CCOCC2)cc1`?
Mdm2 MdmX PPI: -14; Beta cell apopt: -11; NLRP3 yeast inh: 19; Calb FLC: inconclusive; CSC inhib: 39; T cruzi repl: 18

Results for CC(C)(C)OC(=O)[C@H](Cc1ccccc1)NC(=O)c1nc[nH]c1C(=O)N[C@@H](Cc1ccccc1)C(=O)OC(C)(C)C ?
Mdm2 MdmX PPI: 86*; Beta cell apopt: 31; NLRP3 yeast inh: 6; Calb FLC: 10; CSC inhib: -4; T cruzi repl: 40; Mdm2-MdmX conf: 13

How did Cc1[nH]c2ccccc2c1/C=N/NS(=O)(=O)c1ccccc1 do in these assays?
Mdm2 MdmX PPI: -4; Beta cell apopt: 3; NLRP3 yeast inh: 8; Calb FLC: -5; CSC inhib: -8; T cruzi repl: -6

Results for N/C(=N\c1nc(CSc2nc3ccccc3s2)cc(=O)[nH]1)Nc1ccc(F)cc1 ?
Mdm2 MdmX PPI: 57*; Beta cell apopt: 7; NLRP3 yeast inh: 1; Calb FLC: -3; CSC inhib: 6; T cruzi repl: 10; Mdm2-MdmX conf: 46*; Full FLuc ctr: 52*

What do the screens show for `CCOc1ccccc1N1CCN(C(=O)c2cc3ccccc3cc2OC)CC1`?
Mdm2 MdmX PPI: 57*; NLRP3 yeast inh: 11; Mdm2-MdmX conf: 80*; Full FLuc ctr: 69*
